According to paper PMC10786240 (Antiviral research, 2019):
pKd: −log10 of the molar value. Entries after “also recorded” stand apart in the source; their conditions may differ.

What was measured:
OSBP levels in cells = details: cited from earlier work
[1] = system: OSBP localization in HCT-116 cells; assay: immunofluorescence imaging of endogenous OSBP localization; assay type: cell-based; details: for OSBP cellular localization: 24 h, OSW-1 1 nM, 25-OHC, ITZ, TTP, THEV 10,000 nM, Golgi marker TGN46; for OSBP cellular localization on co-administration with OSW-1: 24 h, 10,000 nM compound with 1 nM OSW-1
immortalized cell lines = assay: 48 h assay for cell metabolic activity; assay type: cell-based; details: at <10,000 nM concentrations, Fig. 4B, Supp. Fig. 1
[2] = system: OSBP levels in HCT-116 and HEK293 cells; assay: OSBP expression in cells upon 24 h compound treatment; assay type: cell-based, human; details: for effect of co-administration on OSW-1-induced reduction of OSBP levels: 10,000 nM compound with 1 nM OSW-1, HEK293 and HCT116; for effect on OSBP cellular levels: OSW-1 1 nM, Taxol 10 nM, ITZ, THEV, TTP 10,000 nM, HEK293 and HCT-116
Method in brief: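 HCT-116 (McCoy's 5A, 10% serum, 1% penicillin-streptomycin) or HEK293 cells seeded 5×10^5 per well, 20 h at 37 °C. Compound diluted from stock in complete medium, alone or with 1 nM OSW-1 co-treatment, for 24 h; DMSO vehicle control. Lysates immunoblotted for OSBP (A-5 antibody), β-actin as loading reference. Bands averaged over independent experiments.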

HCT-116 cells = assay: Trypan Blue cell viability assay; assay type: cell-based; details: for effect on cell population (cell counting after Trypan blue staining): 24 h, OSW-1 1 nM, ITZ, THEV, TTP 10,000 nM, each alone
[3] = system: N-terminal OSBP FFAT domain with VAP-A; details: BiMC assay; cited from earlier work
OSBP C-terminal ORD = details: OSBP proteolyzed fragments; cited from earlier work
human OSBP [4] = molecular target: T1, human OSBP (Homo sapiens, UniProt P22059); assay: 96-well [3H]-25-OHC competitive binding assay, OSBP; details: compound at 10,000 nM; 20 nM 3H-25-OHC
T1 sequence (P22059 1-807): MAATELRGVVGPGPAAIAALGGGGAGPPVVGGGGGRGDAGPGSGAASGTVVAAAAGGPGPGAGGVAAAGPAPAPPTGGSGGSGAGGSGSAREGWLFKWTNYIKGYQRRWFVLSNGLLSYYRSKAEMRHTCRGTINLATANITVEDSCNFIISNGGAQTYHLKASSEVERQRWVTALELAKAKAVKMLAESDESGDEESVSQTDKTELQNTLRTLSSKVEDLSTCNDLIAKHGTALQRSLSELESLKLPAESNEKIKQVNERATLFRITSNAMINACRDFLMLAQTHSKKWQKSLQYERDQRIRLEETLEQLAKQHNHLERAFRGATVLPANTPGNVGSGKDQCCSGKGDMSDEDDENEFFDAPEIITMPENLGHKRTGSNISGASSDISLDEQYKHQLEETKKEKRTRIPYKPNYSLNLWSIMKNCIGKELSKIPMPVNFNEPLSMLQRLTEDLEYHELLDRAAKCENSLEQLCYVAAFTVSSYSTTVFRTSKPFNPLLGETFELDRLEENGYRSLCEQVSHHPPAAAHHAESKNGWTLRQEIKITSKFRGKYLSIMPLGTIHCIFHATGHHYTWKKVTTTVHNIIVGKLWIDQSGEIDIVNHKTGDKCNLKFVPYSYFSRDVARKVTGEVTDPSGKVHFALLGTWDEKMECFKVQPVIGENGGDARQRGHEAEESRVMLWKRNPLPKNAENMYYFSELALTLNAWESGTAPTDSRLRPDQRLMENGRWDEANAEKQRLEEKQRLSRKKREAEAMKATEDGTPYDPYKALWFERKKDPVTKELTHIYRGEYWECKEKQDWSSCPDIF

human ORP4 [5] = molecular target: T2, human ORP4 (Homo sapiens, UniProt Q969R2); assay: 96-well [3H]-25-OHC competitive binding assay, ORP4; details: compound at 10,000 nM; 20 nM 3H-25-OHC
T2 sequence (Q969R2 1-916): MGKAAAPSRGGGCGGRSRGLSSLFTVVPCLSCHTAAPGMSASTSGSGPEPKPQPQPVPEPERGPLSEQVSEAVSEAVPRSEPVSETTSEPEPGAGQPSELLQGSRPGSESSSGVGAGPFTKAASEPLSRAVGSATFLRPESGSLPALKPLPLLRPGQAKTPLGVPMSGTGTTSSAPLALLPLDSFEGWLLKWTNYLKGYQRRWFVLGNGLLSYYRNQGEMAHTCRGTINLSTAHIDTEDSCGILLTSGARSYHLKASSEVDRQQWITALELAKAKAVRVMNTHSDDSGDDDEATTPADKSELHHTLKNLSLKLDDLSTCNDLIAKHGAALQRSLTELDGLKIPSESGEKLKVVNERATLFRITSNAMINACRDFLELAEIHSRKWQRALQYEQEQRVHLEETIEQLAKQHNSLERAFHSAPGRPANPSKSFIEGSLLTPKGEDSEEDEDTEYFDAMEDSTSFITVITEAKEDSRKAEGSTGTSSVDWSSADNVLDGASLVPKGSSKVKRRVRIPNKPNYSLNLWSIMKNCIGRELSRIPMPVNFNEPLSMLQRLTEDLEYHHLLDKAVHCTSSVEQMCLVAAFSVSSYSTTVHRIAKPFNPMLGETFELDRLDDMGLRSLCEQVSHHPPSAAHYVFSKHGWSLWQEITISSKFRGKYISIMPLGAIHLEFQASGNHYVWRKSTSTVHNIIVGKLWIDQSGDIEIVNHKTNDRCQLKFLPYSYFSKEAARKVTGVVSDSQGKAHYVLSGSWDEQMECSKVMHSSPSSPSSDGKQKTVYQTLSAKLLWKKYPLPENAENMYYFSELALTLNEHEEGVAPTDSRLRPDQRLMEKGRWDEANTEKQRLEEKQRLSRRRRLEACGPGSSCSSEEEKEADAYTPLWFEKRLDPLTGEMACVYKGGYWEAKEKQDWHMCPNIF
Method in brief: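 Inhibition of 20 nM [3H]-25-OHC binding to human ORP4 overexpressed in […] cell lysate, run in 96-well competitive format; […].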

HeLa cells = assay: 48 h cytotoxicity assay; assay type: cell-based; details: for effect of co-administration on antiproliferative OSW-1 activity, HeLa: 48 h, compound at 10,000 nM with OSW-1
full-length GFP-OSBP = details: read-out: KD for full-length GFP-OSBP; microscale thermophoresis; cited from earlier work
human OSBP [6] = molecular target: T1, human OSBP; details: cited from earlier work
human ORP4 [7] = molecular target: T2, human ORP4; details: cited from earlier work
[8] = system: Coxsackievirus A9 (strain CoxA9–01); details: HeLa; 1 nM OSW-1; infection 24 h after treatment ended; cited from earlier work
cells = details: 6 h OSW-1 treatment of cells; cited from earlier work
[9] = system: Echovirus 2 (strain Echo2–01); details: HeLa; 1 nM OSW-1; infection 24 h after treatment ended; cited from earlier work
[10] = system: OSBP levels in HeLa cells; assay: OSBP levels in HeLa cells after 6 h treatment and 24 h compound-free recovery; assay type: cell-based, human; details: 6 h OSW-1 (10 nM) treatment, 24 h recovery, just prior to viral infection
Method in brief: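 HeLa cells exposed 6 h to compound in complete medium, washed three times, then held 24 h in compound-free complete medium. OSBP read by Western blot (A-5 antibody, β-actin reference) at the time point corresponding to viral inoculation in washout antiviral runs.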

HEK293 cells = assay: 48 h cytotoxicity assay; assay type: cell-based; details: read-out: growth inhibition 50% (GI50), HEK293 cells; 48 h treatment
OSBP = details: in vitro; cited from earlier work

SMILES	OSBP cellular localization [1]	antiproliferative activity (immortalized cell lines)	effect of co-administration on OSW-1-induced reduction of OSBP levels [2]	effect on OSBP cellular levels [2]	effect on cell population (cell counting after Trypan blue staining) (HCT-116 cells)	OSBP cellular localization on co-administration with OSW-1 [1]	effect of co-administration on antiproliferative OSW-1 activity, HeLa (HeLa cells)	other results
C[C@H](CCCC(C)(C)O)[C@H]1CC[C@H]2[C@@H]3CC=C4C[C@@H](O)CC[C@]4(C)[C@H]3CC[C@]12C [25-OHC, 25-hydroxycholesterol]	strongly colocalizes OSBP with the Golgi marker in a small area	–	–	–	–	–	–	effect on OSBP levels in cells (OSBP levels in cells): does not reduce OSBP levels in cells; also recorded: do not reduce OSBP levels
CCC(C)n1ncn(-c2ccc(N3CCN(c4ccc(OCC5COC(Cn6cncn6)(c6ccc(Cl)cc6Cl)O5)cc4)CC3)cc2)c1=O (stereo not drawn) [ITZ, itraconazole]	causes OSBP to adopt a more punctate pattern closely associated with the Golgi marker	no antiproliferative activity	partially blocks the reduction of OSBP levels	do not reduce OSBP levels	15–20%	produces a tight localization of OSBP with a stronger signal than OSW-1 alone	does not significantly affect the antiproliferative OSW-1 activity	inhibition of OSBP FFAT domain interaction with VAP-A [3]: Neither ITZ (3) or TTP (5) substantially inhibited; effect on ORD lipid transfer activity (OSBP C-terminal ORD): blocked the ORD transfer activity of both sterols and PI4P; inhibition of 25-OHC binding to OSBP (human OSBP [4]): no 25-OHC inhibition binding; inhibition of 25-OHC binding to ORP4 (human ORP4 [5]): no 25-OHC inhibition binding; pKd (full-length GFP-OSBP): ~6.37
COc1ccc(C(=O)O[C@H]2[C@H](O[C@@H]3[C@@H](OC(C)=O)[C@H](O[C@H]4C[C@H]5[C@@H]6CC=C7C[C@@H](O)CC[C@]7(C)[C@H]6CC[C@]5(C)[C@@]4(O)[C@H](C)C(=O)CCC(C)C)OC[C@@H]3O)OC[C@@H](O)[C@@H]2O)cc1 [OSW-1]	remaining OSBP is tightly grouped around one location	–	–	pronounced reduction of OSBP cellular levels	15–20%	–	–	Ki, competitive inhibition of 25-OHC binding to OSBP (human OSBP [6]): low nanomolar; Ki, competitive inhibition of 25-OHC binding to ORP4 (human ORP4 [7]): low nanomolar; duration of repression of OSBP levels after compound treatment is stopped (OSBP levels in cells; 1 nM OSW-1 for 6 h, then compound removed): 72 h; reduction of OSBP levels in cells (OSBP levels in cells; short duration (1–6 h), non-cytotoxic dose): > 90%; prophylactic antiviral protection, Cosackievirus 9a [8]: conferred significant antiviral protection; cytotoxicity of 6 h treatment (cells): not cytotoxic nor anti-proliferative; prophylactic antiviral protection, Echovirus 2 [9]: conferred significant antiviral protection; reduction of cellular OSBP levels [10]: > 90%; GI50 (HeLa cells; read-out: growth inhibition 50% (GI50), HeLa cells, 48 h treatment): 0.33 nM; GI50 (HEK293 cells): 0.22 nM
CC1(C)C[C@H]2[C@@H]3CC=C4C[C@@H](OC5CCCCO5)CC[C@]4(C)[C@H]3CC[C@]2(C)[C@H]1O (stereo partly drawn) [THEV]	induces OSBP localization to confined area tightly packed with the Golgi marker	no antiproliferative activity	partially blocks the reduction of OSBP levels	do not reduce OSBP levels	does not affect the cell population	produces cellular localization effects with elements of both OSW-1 and THEV treatment alone	does not significantly affect the antiproliferative OSW-1 activity	effect of co-administration with OSW-1 on cell population (Trypan blue) (HCT-116 cells; 24 h, 10,000 nM compound with 1 nM OSW-1): rescues cell population numbers
C[C@@H](NC(=O)c1cccc(-c2cnc(-c3cc4ccccc4cn3)[nH]2)c1)c1ccc(F)cc1 [TTP]	induces a tight colocalization of OSBP with the Golgi marker with a perinuclear pattern close to the vehicle (DMSO) treated cell	no antiproliferative activity	has no effect on OSBP levels	do not reduce OSBP levels	does not affect the cell population	low expression of OSBP with a pattern not consistent with the OSW-1 alone or TTP alone treatment	does not significantly affect the antiproliferative OSW-1 activity	inhibition of OSBP FFAT domain interaction with VAP-A [3]: Neither ITZ (3) or TTP (5) substantially inhibited; inhibition of 25-OHC binding to OSBP (human OSBP [4]): no 25-OHC inhibition binding; inhibition of OSBP cholesterol transport between vesicles (OSBP): shown to inhibit the ability of OSBP to transport cholesterol between vesicles; inhibition of 25-OHC binding to ORP4 (human ORP4 [5]): no 25-OHC inhibition binding
CC(=O)O[C@H]1C(=O)[C@@]2(C)[C@H]([C@H](OC(=O)c3ccccc3)[C@]3(O)C[C@H](OC(=O)[C@H](O)[C@@H](NC(=O)c4ccccc4)c4ccccc4)C(C)=C1C3(C)C)[C@]1(OC(C)=O)CO[C@@H]1C[C@@H]2O [Taxol]	–	–	–	OSBP levels are not reduced	–	–	–	–
CC(C)=CCC/C(C)=C/Cc1c(O)cc(/C=C/c2cc(O)c3c(c2)C[C@@H]2C(C)(C)[C@H](O)[C@H](O)C[C@@]2(C)O3)cc1O [schweinfurthin A]	–	–	–	–	–	–	–	effect on OSBP levels in cells (OSBP levels in cells): do not reduce OSBP levels
